Tests used:
Format in all cases: functional
MCF7 [1] = assay: Inhibitor activity against MCF-7(Human breast carcinoma)cell line with varying concentration of the drug for 72 hrs; settings: MCF7, 72 h
Outline: (§1)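 Cells exposed 72 h to a range of drug concentrations; drug stocks prepared in ethanol. Growth read by in situ fixation and sulforhodamine B protein staining. GI50 is the concentration giving 50% growth inhibition. Each experiment's value comes from three wells on each of two separate plates (six wells); reported as mean ± SD over n experiments.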

MCF7 [2] = assay: Inhibitor activity against MCF-7/Adr (Human colon carcinoma)cell line with varying concentration of the drug for 72 hrs; settings: MCF7, 72 h, in the assay text read “Human breast carcinoma” for “Human colon carcinoma”; outline: as §1
A549 = assay: Inhibitor activity against A549 (Human lung carcinoma)cell line with varying concentration of the drug for 72 hrs; settings: A549, 72 h; outline: as §1
L1210 [3] = assay: Inhibitor activity against L1210 (murine leukemia )cell line with varying concentration of the drug for 72 hrs; settings: Mus musculus, L1210, 72 h
Outline: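 Murine L1210 leukemia cells grown in RPMI 1640 with 10% FBS. Exposed 72 h to a range of drug concentrations; drug stocks in ethanol. Growth read by in situ fixation and sulforhodamine B staining. GI50 is the concentration giving 50% growth inhibition. Each value comes from six wells over two plates; reported as mean ± SD.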

HT-29 = assay: Inhibitor activity against HT-29 (Human colon carcinoma)cell line with varying concentration of the drug for 72 hrs; settings: HT-29, 72 h; outline: as §1
L1210 [4] = assay: Inhibitor activity against L1210/vmdr (transfected with a plasmid containing mdr1) cell line with varying concentration of the drug for 72 hrs; settings: Mus musculus, L1210, 72 h
Outline: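 L1210 leukemia transfected with human mdr1 (pHaMDR1/A), grown in RPMI 1640 with 10% FBS plus 0.06 µg/mL colchicine; colchicine removed one week before assay. Exposed 72 h to a range of drug concentrations (ethanol stocks). Sulforhodamine B staining after in situ fixation. GI50 is the concentration giving 50% growth inhibition, from six wells over two plates.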

P388 [5] = assay: Inhibitor activity against P388/Adr (murine leukemia )cell line with varying concentration of the drug for 72 hrs; settings: Mus musculus, P388, 72 h; outline: as §1
[6] = tested on: Lewis lung carcinoma cell line; assay: Inhibitor activity against Lewis lung (murine lung carcinoma)cell line with varying concentration of the drug for 72 hrs; settings: Mus musculus; outline: as §1
P388 [7] = assay: Inhibitor activity against P388 (murine leukemia )cell line with varying concentration of the drug for 72 hrs; settings: Mus musculus, P388, 72 h; outline: as §1

GI50 (MCF7 [1]) | GI50 (MCF7 [2]) | GI50 (A549) | GI50 (L1210 [3]) | GI50 (HT-29) | GI50 (L1210 [4]) | GI50 (P388 [5]) | GI50 [6] | GI50 (P388 [7]) | SMILES
18.2 µM | 18.6 µM | 15.6 µM | 15.5 µM | 20 µM | 16.5 µM |  |  |  | CCCCCCCCCCCCCCCCOC[C@H](CO[C@H]1O[C@@H](CO)[C@@H](O)[C@H](O)[C@H]1OC)OC
24.4 µM | 24.4 µM | 19.7 µM | 18.8 µM | 29.6 µM | 26.9 µM |  |  |  | CCCCCCCCCCCCCCCCOC[C@H](CO[C@@H]1C[C@@H](O)[C@H](O)[C@H](CO)O1)OC
23.1 µM | 21.8 µM | 18.3 µM |  |  |  | 29.3 µM | 26 µM | 18.1 µM | CCCCCCCCCCCCCCCCOC[C@H](CO[C@@H]1O[C@@H](CO)[C@@H](O)[C@H](O)[C@@H]1OC)OC
6.93 µM | 12.8 µM | 9.9 µM | 7.02 µM | 7.59 µM | 7.09 µM | 10.2 µM | 11.1 µM | 12.7 µM | CCCCCCCCCCCCCCCCOC[C@H](CO[C@H]1C[C@@H](O)[C@H](O)[C@H](CO)O1)OC
21.7 µM | 23.3 µM | 18.1 µM | 16.2 µM | 23.2 µM | 18.9 µM |  |  |  | CCCCCCCCCCCCCCCCOC[C@H](CO[C@@H]1O[C@@H](CO)[C@@H](O)[C@H](O)[C@@H]1O)OC
9.66 µM | 30.4 µM | 5.05 µM | 3.32 µM | 2.2 µM | 11 µM | 6.39 µM | 30.2 µM | 4.33 µM | CCCCCCCCCCCCCCCCCCOC[C@H](COP(=O)([O-])OCC[N+](C)(C)C)OC [(R)-EDELFOSINE]

Reference: ChEMBL document CHEMBL1129274, “Synthesis and growth inhibitory properties of glycosides of 1-O-hexadecyl-2-O-methyl-sn-glycerol, analogs of the antitumor ether lipid ET-18-OCH3 (edelfosine)” (1996)
